# Active and inactive are the calls of the source.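 The calls were made as follows, unless noted: active = viability at or under a set limit in both replicates, limit being median viability minus 3 SD (cut at about 48% in these data, passing the limit was not always enough); inconclusive = at or under the limit in just one replicate; inactive = at or above the limit in both replicates.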
# Key:
# [1] = Her2 expression decrease, cell viability multiplex – SKBR3 breast tumor cells, AlphaScreen, ATP viability, primary screen (AID 461;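 active = Her2 level under about 52% in both replicate screens, with viability over 70% of control, limit read from the data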;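 as to Her2 level: lower value means less Her2 protein in the cells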;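 as to viability: percent of carrier control wells set as 100% viability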); details: SKBR3 Her2 protein level, 18-24 h, measured here: SKBR3 viability, ATP luminescence, at 10 µM
# [2] = target: Receptor tyrosine-protein kinase erbB-2 (Homo sapiens) (UniProt P04626); experiment: as above; details: 18-24 h, at 10 µM, stronger effect = lower value
# [3] = reduced viability of SK-BR-3 breast cancer cells – cell-based, 24 h, human, pilot screen (AID 572;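 active = viability at or below 10% of carrier control in both of two separate runs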;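 also: compound exposure lasted between 18 and 24 h rather than exactly 24 h; 100% = carrier-treated control wells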); details: SK-BR-3 viability, CellTiter-Glo luminescence, at 10 µM, stronger effect = lower value
# [4] = HUVEC growth inhibition – cell-based, human, primary screen (AID 575;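 active = viability at or below 30% in both replicate assays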;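 also: 100% = median of untreated cell wells with 0.1% DMSO on each plate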); details: HUVEC proliferation, CellTiter-Glo luminescence, 72 h; at 10 µM; stronger effect = lower value
# Method in brief: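 Test system: HUVEC primary cells. Quantity: 1250 endothelial cells in each well. Dosing: single-point 10 µM, DMSO 0.1% final. Incubation: 72 h treatment at 37 °C. Measured by: CTG luminescence. Control set: DMSO cell controls and MePR drug controls. Plate: collagen-coated 384-well format.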
# [5] = H69AR cell proliferation blockers – human, duplicate replicates, primary screen (AID 580); details: H69AR lung tumor cells viability, ATP luminescence, 72 h; at 10 µM; stronger effect = lower value;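 also: 100% = mean luminescence of untreated wells and 0% = no signal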
# [6] = MRP1 drug-resistance reversers in H69AR cells – cell-based, doxorubicin co-treatment, pilot screen (AID 601;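 active = viability loss from added drug above about 55%, and viability with drug at most 40%, in both replicates, limit read from the data, passing the limit was not always enough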); details: CellTiter-Glo, 72 h, at 10 µM; for differential viability (reversal): stronger effect = higher value
# [7] = yeast transport mutant growth inhibition pilot in 384-well plates, post-Golgi transport modulator project (AID 636; in the data active = inhibition above about 31%); details: absorbance 615 nm, about 18 h, stronger effect = higher value
# [8] = growth suppression of yeast trafficking mutant, preliminary HTS, modulators of trafficking downstream of Golgi apparatus project, 1536-format plate, OD 615 nm (AID 637; in the data active = inhibition above about 30%); details: yeast transport mutant growth, absorbance 615 nm, 18 h; stronger effect = higher value
# [9] = H69AR cells + 2 uM doxorubicin, measured here: viability with 2 uM doxorubicin, stronger effect = lower value
# [10] = H69AR cells, compound alone cytotoxicity
# Sequence of Receptor tyrosine-protein kinase erbB-2 (Homo sapiens) (P04626 whole entry, looked up): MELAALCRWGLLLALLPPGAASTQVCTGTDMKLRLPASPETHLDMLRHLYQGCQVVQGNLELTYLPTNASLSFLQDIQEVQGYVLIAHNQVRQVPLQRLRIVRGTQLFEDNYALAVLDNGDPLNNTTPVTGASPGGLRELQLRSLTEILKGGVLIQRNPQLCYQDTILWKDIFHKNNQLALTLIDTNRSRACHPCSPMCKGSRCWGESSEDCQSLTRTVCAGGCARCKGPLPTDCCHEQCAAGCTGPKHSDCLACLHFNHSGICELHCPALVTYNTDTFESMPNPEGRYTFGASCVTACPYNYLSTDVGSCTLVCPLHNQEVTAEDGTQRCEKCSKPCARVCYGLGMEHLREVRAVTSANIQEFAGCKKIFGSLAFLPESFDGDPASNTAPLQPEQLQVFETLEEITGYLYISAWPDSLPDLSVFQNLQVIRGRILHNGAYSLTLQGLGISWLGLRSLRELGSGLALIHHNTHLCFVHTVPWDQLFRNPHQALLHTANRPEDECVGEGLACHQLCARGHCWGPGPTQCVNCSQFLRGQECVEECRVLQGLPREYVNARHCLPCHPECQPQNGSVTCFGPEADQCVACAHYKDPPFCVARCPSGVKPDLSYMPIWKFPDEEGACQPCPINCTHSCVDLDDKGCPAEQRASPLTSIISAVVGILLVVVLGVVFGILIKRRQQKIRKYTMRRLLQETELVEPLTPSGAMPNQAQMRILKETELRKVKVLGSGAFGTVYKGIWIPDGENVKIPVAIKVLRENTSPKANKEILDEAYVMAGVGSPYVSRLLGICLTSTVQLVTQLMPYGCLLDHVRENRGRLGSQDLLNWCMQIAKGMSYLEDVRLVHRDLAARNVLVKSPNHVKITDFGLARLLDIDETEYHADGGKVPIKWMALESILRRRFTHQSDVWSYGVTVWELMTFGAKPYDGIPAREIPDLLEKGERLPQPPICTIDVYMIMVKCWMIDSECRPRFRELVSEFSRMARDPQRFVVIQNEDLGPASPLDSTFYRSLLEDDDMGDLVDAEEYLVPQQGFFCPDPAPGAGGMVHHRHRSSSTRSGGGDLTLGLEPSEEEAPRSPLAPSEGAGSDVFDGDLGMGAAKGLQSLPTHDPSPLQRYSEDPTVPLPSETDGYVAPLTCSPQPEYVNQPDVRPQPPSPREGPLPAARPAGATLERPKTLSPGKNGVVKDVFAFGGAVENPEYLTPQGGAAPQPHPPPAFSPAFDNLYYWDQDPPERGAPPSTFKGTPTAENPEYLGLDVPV
Compound,viability [1],Her2 level [2],viability [3],viability [4],viability [5],differential viability (reversal) ([6]; H69AR cells + 2 uM doxorubicin),"viability [6, 9]","viability [6, 10]",inhibition [7],inhibition [8]
COc1ccccc1OCC(O)COC(N)=O (stereo unspecified),93.5%,96% (inactive),93.5% (inactive),90.5% (inactive),99.9% (inactive),7.94% (inactive),92%,99.9%,–,–
CCCCC(=O)O[C@]1(C(=O)CO)CC[C@H]2[C@@H]3CCC4=CC(=O)CC[C@]4(C)[C@H]3[C@@H](O)C[C@@]21C,111%,108% (inactive),111% (inactive),101% (inactive),96.3% (inactive),3.07% (inactive),93.3%,96.3%,–,–
O=C1C2CC=CCC2C(=O)N1c1ccc(Cc2ccncc2)cc1 (stereo unspecified),88%,96.5% (inactive),88% (inactive),83.8% (inactive),100% (inactive),2.21% (inactive),97.8%,100%,0.78% (inactive),-5.74% (inactive)
CCN(CC)CCNC(=O)c1ccc(N)cc1,97.5%,136% (inactive),97.5% (inactive),99.2% (inactive),88.1% (inactive),-10.7% (inactive),98.8%,88.1%,–,–
C=C(c1cccc2ccccc12)P(=O)(O)O,116%,99.5% (inactive),116% (inactive),104% (inactive),92.9% (inactive),6.39% (inactive),86.5%,92.9%,-6.45% (inactive),4.75% (inactive)
Nc1nnc(-c2cccc(Cl)c2Cl)c(N)n1,109%,124% (inactive),109% (inactive),103% (inactive),97.1% (inactive),3.66% (inactive),93.4%,97.1%,–,–
CCC(NC(C)C)C(O)c1ccc(O)c2[nH]c(=O)ccc12 (stereo unspecified),108%,94.5% (inactive),108% (inactive),107% (inactive),94.4% (inactive),11.7% (inactive),82.7%,94.4%,–,–
CCN(CC)CC#CCOC(=O)C(O)(c1ccccc1)C1CCCCC1 (stereo unspecified),82%,99% (inactive),82% (inactive),79.6% (inactive),71.7% (inactive),-0.33% (inactive),72.1%,71.7%,–,–
CN(C)CCOc1ccccc1Cc1ccccc1,88.5%,95.5% (inactive),88.5% (inactive),107% (inactive),100% (inactive),11% (inactive),89.5%,100%,–,–
C=CS(=O)(=O)c1ccc(Oc2ccc(S(=O)(=O)C=C)cc2)cc1,243%,21% (active),243% (inactive),97% (inactive),1.27% (active),0.405% (inactive),0.865%,1.27%,-4.67% (inactive),1.77% (inactive)
N#Cc1c(NC(=O)CSc2nnnn2C2CCCC2)sc2c1CCCC2,82.5%,85% (inactive),82.5% (inactive),94.6% (inactive),69.9% (inactive),1.64% (inactive),68.2%,69.9%,-0.53% (inactive),0.16% (inactive)
CCN1CCN(c2cc3c(cc2F)c(=O)c(C(=O)O)cn3C2CC2)CC1,103%,98.5% (inactive),103% (inactive),98.3% (inactive),92% (inactive),3.18% (inactive),88.8%,92%,–,–
CCC(=O)O[C@]1(C(=O)CCl)[C@@H](C)C[C@H]2[C@@H]3CCC4=CC(=O)C=C[C@]4(C)[C@@]3(F)[C@@H](O)C[C@@]21C,122%,86.5% (inactive),122% (inactive),84.9% (inactive),87.3% (inactive),-13.3% (inactive),101%,87.3%,–,–
CC(=O)Oc1cc(C(C)C)c(OCCN(C)C)cc1C,96.5%,118% (inactive),96.5% (inactive),105% (inactive),99% (inactive),1.28% (inactive),97.8%,99%,–,–
NS(=O)(=O)c1cc2c(cc1Cl)NC(C(Cl)Cl)NS2(=O)=O (stereo unspecified),102%,112% (inactive),102% (inactive),106% (inactive),93.9% (inactive),-9.8% (inactive),104%,93.9%,–,–
CN(C(=O)C(Cl)Cl)c1ccc(OC(=O)c2ccco2)cc1,130%,88% (inactive),130% (inactive),86.3% (inactive),96.6% (inactive),5.13% (inactive),91.5%,96.6%,–,–
CCS(=O)(=O)CCn1c([N+](=O)[O-])cnc1C,89.5%,122% (inactive),89.5% (inactive),105% (inactive),100% (inactive),9.26% (inactive),90.9%,100%,–,–
Cc1cc(C)nc(NS(=O)(=O)c2ccc(N)cc2)n1,104%,110% (inactive),104% (inactive),83.1% (inactive),86.7% (inactive),7.25% (inactive),79.4%,86.7%,–,–
Cc1ccc(-c2csc3ncn(-n4c(C)ccc4C)c(=O)c23)o1,96%,114% (inactive),96% (inactive),88.7% (inactive),91.3% (inactive),10.3% (inactive),81%,91.3%,-5.27% (inactive),-5.57% (inactive)
Cc1ncc([N+](=O)[O-])n1CCO,99.5%,108% (inactive),99.5% (inactive),103% (inactive),105% (inactive),8.66% (inactive),96.7%,105%,–,–
CC(C)(S)[C@@H](N)C(=O)O,102%,93% (inactive),102% (inactive),106% (inactive),110% (inactive),15.4% (inactive),94.3%,110%,–,–
C[C@]12C[C@H](O)[C@H]3[C@@H](CCC4=CC(=O)CC[C@@]43C)[C@@H]1CC[C@@H]2C(=O)CO,106%,104% (inactive),106% (inactive),105% (inactive),88.3% (inactive),-5.99% (inactive),94.3%,88.3%,–,–
CC(C)CSc1nc2ccccc2n1CC(N)=O,89.5%,96% (inactive),89.5% (inactive),87.6% (inactive),93.4% (inactive),0.185% (inactive),93.2%,93.4%,-0.38% (inactive),0.67% (inactive)
O=C(CN1C(=O)c2cccc3cccc1c23)N1CCN(c2ccccc2)CC1,100%,103% (inactive),100% (inactive),111% (inactive),113% (inactive),23.3% (inactive),89.5%,113%,1.49% (inactive),-1.5% (inactive)

# Source: PubChem BioAssay
